# Measurements from different studies.
# Protocols differ between the studies behind these lines.
# PADI1: Protein-arginine deiminase type-1 (PADI1, Homo sapiens, UniProt Q9ULC6)
# KDR: Vascular endothelial growth factor receptor 2 (KDR, Homo sapiens, UniProt P35968)
# CDK16: Cyclin-dependent kinase 16 (CDK16, Homo sapiens, UniProt Q00536)
# ATAD2 bromodomain: ATPase family AAA domain-containing protein 2, bromodomain (ATAD2, Homo sapiens, UniProt Q6PL18)
SMILES,target,assay,test system,conditions,measurement,result
NC(=O)[C@H](CCCN=C(N)N)NC(=O)c1ccccc1,PADI1,"enzyme activity, substrate",,,Km,160 µM
N=C(CCl)NCCC[C@H](NC(=O)c1ccccc1C(=O)O)c1nn[nH]n1,PADI1,"enzyme activity, inhibitor",,,kinact/KI,1370 M⁻¹ s⁻¹
COc1ccc(C=NNC(=O)c2sc(Nc3ccccc3)c(C(=O)Nc3ccc(OC)cc3)c2NC(C)=O)cc1,KDR,"enzyme activity, inhibitor",,10 nM,remaining activity,96%
CCC1(CC)NC(=O)c2c(c3ccc(Cl)c(Cl)c3n2C)C1C#N (stereo not shown),CDK16,"thermal stability, DSF",,10 µM,ΔTm,0.3 °C
N=C(CF)NCCC[C@H](NC(=O)c1ccccc1)c1nn[nH]n1,PADI1,"enzyme activity, inhibitor",,,kinact/KI,5.75 M⁻¹ s⁻¹
COc1cc([C@@H]2c3cc4c(cc3[C@@H](O[C@@H]3O[C@@H]5CO[C@@H](C)O[C@H]5[C@H](O)[C@H]3O)[C@H]3COC(=O)[C@H]23)OCO4)cc(OC)c1O,"Glycogen synthase kinase-3 beta (GSK3B, Homo sapiens, UniProt P49841)","enzyme activity, inhibitor, ADP detection",,100 µM,inhibition,15.4%
Oc1ccc(-c2nc(-c3ccncc3)c(-c3ccc(F)cc3)[nH]2)cc1,ATAD2 bromodomain,"thermal stability, DSF",,10 µM,ΔTm,0.05 °C
COc1ccc(NC(=O)c2c(Nc3ccccc3)sc(C(=O)NN=Cc3ccc(OC)c(O)c3)c2NC(C)=O)cc1,KDR,"enzyme activity, inhibitor",,1 µM,remaining activity,63.2%
NCCCC[C@H](NC(=O)[C@@H]1CCCN1C(=O)[C@@H]1CSSC[C@H](NC(=O)CNC(=O)CNC(=O)CN)C(=O)N[C@@H](Cc2ccc(O)cc2)C(=O)N[C@@H](Cc2ccccc2)C(=O)N[C@@H](CCC(N)=O)C(=O)N[C@@H](CC(N)=O)C(=O)N1)C(=O)NCC(N)=O,"Vasopressin V1a receptor (AVPR1A, Homo sapiens, UniProt P37288)","calcium signal, agonist",CHO-S,,Emax,41%
COc1ccc(NC(=O)c2c(Nc3ccccc3)sc(C#N)c2NC(=O)CNc2ccc([N+](=O)[O-])cc2)cc1,KDR,"enzyme activity, inhibitor",,1 µM,remaining activity,79.1%
Cn1c2c(Cl)c(Cl)ccc2c2cc(N)[nH]c(=O)c21,CDK16,"thermal stability, DSF",,10 µM,ΔTm,0.3 °C
N=C(CCl)NCCC[C@H](NC(=O)c1ccc(-c2ccccc2)cc1)c1nn[nH]n1,PADI1,"enzyme activity, inhibitor",,,kinact/KI,51.7 M⁻¹ s⁻¹
COc1ccc(NC(=O)c2c(Nc3ccccc3)sc(C#N)c2NC(=O)CNc2ccc(Cl)cc2)cc1,KDR,"enzyme activity, inhibitor",,1 µM,remaining activity,41.1%
N=C(CCl)NCCC[C@H](NC(=O)c1ccccc1)c1nn[nH]n1,PADI1,"enzyme activity, inhibitor",,,kinact/KI,110 M⁻¹ s⁻¹
Cc1cc2c(cc1N1C(=O)c3cccc4c(Cl)ccc(c34)C1=O)n(C)c(=O)n2C,ATAD2 bromodomain,"thermal stability, DSF",,10 µM,ΔTm,0 °C
Cc1ccc(C(=O)Nc2ccc(CN3CCN(C)CC3)c(C(F)(F)F)c2)cc1C#Cc1cnc2cccnn12,"1-phosphatidylinositol 3-phosphate 5-kinase (PIKFYVE, Homo sapiens, UniProt Q9Y2I7)",cell-free assay,,23.5 nM,remaining signal,100%
COc1ccc(NC(=O)c2c(Nc3ccccc3)sc(C(=O)NN=Cc3ccc(Cl)cc3)c2NC(C)=O)cc1,KDR,"enzyme activity, inhibitor",,0.1 µM,remaining activity,88.3%
CC(=O)NCCc1c[nH]c2ccc(O)cc12,"Sulfotransferase 1C4 (SULT1C4, Homo sapiens, UniProt O75897)","enzyme activity, substrate",,pH 7,Km,45.7 µM
CC(C)(C)n1nnc([C@H](CCCNC(=N)CCl)NC(=O)c2ccccc2C(=O)O)n1,PADI1,"enzyme activity, inhibitor",,,kinact/KI,2700 M⁻¹ s⁻¹
COc1ccc(NC(=O)c2c(Nc3ccccc3)sc(C(=O)NN=Cc3cc(OC)c(OC)c(OC)c3)c2NC(C)=O)cc1,KDR,"enzyme activity, inhibitor",,0.1 µM,remaining activity,95.4%
CN(C)C1CCN(CC#Cc2nn(C3CCCC3)c3nc(NCc4ccccc4)ncc23)C1 (stereo not shown),"cGMP-dependent protein kinase 2 (PRKG2, Homo sapiens, UniProt Q13237)","enzyme activity, inhibitor, FRET",,0.1 µM,inhibition,7%
CC[C@H]1OC(=O)[C@H](C)[C@@H](O[C@H]2C[C@@](C)(OC)[C@@H](O)[C@H](C)O2)[C@H](C)[C@@H](O[C@@H]2O[C@H](C)C[C@H](N(C)C)[C@H]2O)[C@](C)(O)C[C@@H](C)C(=O)[C@H](C)[C@@H](O)[C@]1(C)O,"Motilin receptor (MLNR, Homo sapiens, UniProt O43193)","inositol phosphate, agonist, TR-FRET",AD293,,Emax,100%
Nc1ncnc2occ(-c3ccc(NC(=O)Nc4cc(C(F)(F)F)ccc4F)cc3)c12,"Phosphatidylinositol 5-phosphate 4-kinase type-2 beta (PIP4K2B, Homo sapiens, UniProt P78356)","enzyme activity, inhibitor",,20 µM,remaining activity,100%
COc1ccc(NC(=O)c2c(Nc3ccccc3)sc(C#N)c2NC(=O)CNc2ccc(Br)cc2)cc1,KDR,"enzyme activity, inhibitor",,10 nM,remaining activity,93%
CC(C)(C)n1nnc([C@H](CCCNC(=N)CF)NC(=O)c2ccccc2)n1,PADI1,"enzyme activity, inhibitor",,,kinact/KI,26.6 M⁻¹ s⁻¹
